We go through four molecules from ChEMBL document CHEMBL3091430, “Design and evaluation of xanthine based adenosine receptor antagonists: potential hypoxia targeted immunotherapies” (Bioorg Med Chem, 2013).

Series [1] in a line: Photostability of the compound assessed as compound remaining after 2 weeks by HPLC analysis. Format: physicochemical. The following applies: 336 h.
The test system of another series is Lymphocyte. Kind of series: Induction of mAB-CD3-mediated IFN-gamma production in CGS-21680-treated C57/BL6 mouse lymphocytes at 0.5 uM after 24 hrs by ELISA. Format: functional, cell-based. Summed up: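 C57/BL6 mouse splenic lymphocytes activated with 0.1 μg/mL anti-CD3 mAb, then immediately given 1, 10 or 100 nM CGS 21680 with or without antagonist at 0.5 μM. Supernatant IFN-gamma measured after 24 h by sandwich ELISA (paired mAb with standard), in pg/mL; triplicates, mean ± SEM.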

Series [2] can be described thus: Partition coefficient, log K of the compound. Format: physicochemical. The conditions noted are these: octanol/water.
A short description of series [3]: Octanol-water partition coefficient, log P of the compound by HPLC analysis. The class given is physicochemical.
Series [4] concerns the target Adenosine receptor A2a (Mus musculus) (UniProt Q60613). Kind of series: Antagonist activity at adenosine A2A receptor in C57/BL6 mouse lymphocytes assessed as inhibition of CGS-21680-mediated cAMP accumulation after 15 mins by ELISA. Format: functional, cell-based. In short, it runs like this:
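Splenic lymphocytes from C57/BL6 mice stimulated with 1 μM CGS 21680 (A2AR agonist), with or without antagonist over 0.1–10 μM; 15 min at 37 °C, stopped with 1 N HCl. Intracellular cAMP quantified by ELISA, expressed as pmol/million cells; triplicate samples, mean ± SEM.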

Series [5] is described as follows: Half life in rat. Format: ADME, organism-based. The following applies: in vivo.
The nature of series [6]: Photostability of the compound assessed as compound remaining measured within 7 days by HPLC analysis. The class given is physicochemical. The conditions noted are these: read-out: Stability.
The nature of series [7]: Photostability of the compound assessed as compound remaining measured within 24 hrs by HPLC analysis. Format: physicochemical. The following applies: read-out: Stability.
Series [8] can be described thus: Half life in mouse at 20 mg/kg, ip by HPLC analysis. More on the design: dose 20 mg/kg, route intraperitoneal. The conditions noted are these: in vivo. Format: ADME, organism-based.

Usually logP stands for the decadic logarithm of the partition coefficient of the neutral form, usually between octanol and water. Read a high logP as higher lipophilicity. What is called half-life is the time needed for the level to fall by half in the phase considered. The low end stands for rapid decline, the high end for slow decline.

Molecules are shown by their SMILES. Activity calls are given as the source filed them.

Chain of Adenosine receptor A2a (Mus musculus) (Q60613 whole entry): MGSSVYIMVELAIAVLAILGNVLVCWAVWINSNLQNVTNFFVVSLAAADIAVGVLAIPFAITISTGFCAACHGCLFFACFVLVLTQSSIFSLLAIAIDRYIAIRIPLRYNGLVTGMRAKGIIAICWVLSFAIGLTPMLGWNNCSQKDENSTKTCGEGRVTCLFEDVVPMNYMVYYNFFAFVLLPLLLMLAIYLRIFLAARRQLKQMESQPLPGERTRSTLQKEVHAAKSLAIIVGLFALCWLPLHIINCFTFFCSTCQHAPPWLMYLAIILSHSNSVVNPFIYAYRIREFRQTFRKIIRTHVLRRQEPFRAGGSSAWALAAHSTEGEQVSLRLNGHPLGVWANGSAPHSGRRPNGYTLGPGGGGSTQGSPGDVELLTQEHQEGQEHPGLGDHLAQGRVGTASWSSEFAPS

For the molecule `CCn1c(=O)c2c(nc(/C=C/c3ccc(C(=O)OCCOCCOCCOCCOCCOCCOCCOCCOC)c(OC)c3)n2C)n(CC)c1=O`, the Stability entry in series [1] was “Stable”. The outcome in the series on Lymphocyte was Active. For the same molecule, the “log K” value in [2] was found to be 0.145. The logP in series [3] turned out to be 2.8.

Take `CCn1c(=O)c2c(nc(/C=C/c3ccc(C(=O)OC)c(OC)c3)n2C)n(CC)c1=O`: the inhibition entry in series [4] is “Active”.

On to `CCn1c(=O)c2c(nc(/C=C/c3ccc(OC)c(OC)c3)n2C)n(CC)c1=O` [ISTRADEFYLLINE], for which, in series [5], the half-life was 2 h. Moreover, the result with Lymphocyte was Active. Also, the “log K” value in series [2] came to 0.162. Also, the remaining at 168 h in series [6] was greater than 50%. Moreover, the remaining at 24 h in [7] was determined as 10%. In [3], this molecule yielded a log partition coefficient (logP) of 2.98.

In turn, `Nc1nc(NCCc2ccc(O)cc2)nc2nc(-c3ccco3)nn12` [ZM-241385] came in with a half-life in [8] of less than 1 h.
